# Reference: ChEMBL document CHEMBL4270671, “Pathway-Based Drug Repositioning for Cancers: Computational Prediction and Experimental Validation” (J Med Chem, 2018)
# The source made the active and inactive calls. The calls are words filed in the database; no cut-off is given here.
# Legend:
# ASPC1 [1] = experiment: Induction of apoptosis in human AsPC1 cells assessed as increase in caspase 3/7 activity after 6 hrs by caspase glo 3/7 assay; type: functional, cell-based
# How it was run: (§1)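 A single multiplexed triplex kit read cell viability, cytotoxicity and apoptosis, with caspase-3/7 activity as the apoptosis marker. Compounds were tested over a range of concentrations on cancer lines and normal epithelial Het-1A cells, with DMSO as the vehicle control. Read-outs were compared against the DMSO wells.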
# A549 [2] = experiment: Induction of apoptosis in human A549 cells assessed as increase in caspase 3/7 activity after 6 hrs by caspase glo 3/7 assay; type: functional, cell-based; how it was run: as §1
# PC-3 [3] = experiment: Induction of apoptosis in human PC3 cells assessed as increase in caspase 3/7 activity after 6 hrs by caspase glo 3/7 assay; type: functional, cell-based; how it was run: as §1
# Caco-2 [4] = experiment: Induction of apoptosis in human Caco2 cells assessed as increase in caspase 3/7 activity after 6 hrs by caspase glo 3/7 assay; type: functional, cell-based; how it was run: as §1
# Caco-2 [5] = experiment: Cytotoxicity against human Caco2 cells after 6 hrs by fluorescence assay; type: functional, cell-based; how it was run: as §1
# A549 [6] = experiment: Reduction in viability of human A549 cells after 6 hrs by fluorescence assay; type: functional, cell-based; how it was run: as §1
# A549 [7] = experiment: Cytotoxicity against human A549 cells after 6 hrs by fluorescence assay; type: functional, cell-based; how it was run: as §1
# Caco-2 [8] = experiment: Reduction in viability of human Caco2 cells after 6 hrs by fluorescence assay; type: functional, cell-based; how it was run: as §1
# HET-1A [9] = experiment: Induction of apoptosis in human HET-1A cells assessed as increase in caspase 3/7 activity after 6 hrs by caspase glo 3/7 assay; type: cell-based; how it was run: as §1
# ASPC1 [10] = experiment: Cytotoxicity against human AsPC1 cells after 6 hrs by fluorescence assay; type: functional, cell-based; how it was run: as §1
# HET-1A [11] = experiment: Reduction in viability of human HET-1A cells after 6 hrs by fluorescence assay; type: cell-based; how it was run: as §1
# PC-3 [12] = experiment: Cytotoxicity against human PC3 cells after 6 hrs by fluorescence assay; type: functional, cell-based; how it was run: as §1
# ASPC1 [13] = experiment: Reduction in viability of human AsPC1 cells after 6 hrs by fluorescence assay; type: functional, cell-based; how it was run: as §1
# HET-1A [14] = experiment: Cytotoxicity against human HET-1A cells after 6 hrs by fluorescence assay; type: cell-based; how it was run: as §1
# PC-3 [15] = experiment: Reduction in viability of human PC3 cells after 6 hrs by fluorescence assay; type: functional, cell-based; how it was run: as §1
SMILES,Activity (ASPC1 [1]),Activity (A549 [2]),Activity (PC-3 [3]),Activity (Caco-2 [4]),Activity (Caco-2 [5]),Activity (A549 [6]),Activity (A549 [7]),Activity (Caco-2 [8]),Activity (HET-1A [9]),Activity (ASPC1 [10]),Activity (HET-1A [11]),Activity (PC-3 [12]),Activity (ASPC1 [13]),Activity (HET-1A [14]),Activity (PC-3 [15])
CC(=O)Oc1ccccc1C(=O)Nc1ncc([N+](=O)[O-])s1,inactive,inactive,inactive,inactive,–,–,–,–,–,–,–,–,–,–,–
CN(C)CCCN1c2ccccc2Sc2ccccc21 [PROMAZINE],Active,Dose-dependent effect,Dose-dependent effect,Dose-dependent effect,Dose-dependent effect,Dose-dependent effect,Dose-dependent effect,Dose-dependent effect,Dose-dependent effect,Dose-dependent effect,Dose-dependent effect,Dose-dependent effect,Dose-dependent effect,Dose-dependent effect,Dose-dependent effect
CN1[C@@H]2CCC[C@H]1CC(NC(=O)c1nn(C)c3ccccc13)C2 (stereo partly specified),–,–,–,–,–,inactive,–,inactive,–,–,Toxic,–,inactive,–,inactive
COC(=O)C1=C(C)NC(C)=C(C(=O)OCCN(C)Cc2ccccc2)C1c1cccc([N+](=O)[O-])c1 (stereo unspecified) [NICARDIPINE],–,–,Dose-dependent effect,Dose-dependent effect,Dose-dependent effect,Dose-dependent effect,Dose-dependent effect,Dose-dependent effect,Dose-dependent effect,Dose-dependent effect,Dose-dependent effect,Dose-dependent effect,Dose-dependent effect,Dose-dependent effect,Dose-dependent effect
CC[C@H]1OC(=O)[C@H](C)[C@@H](O[C@H]2C[C@@](C)(OC)[C@@H](O)[C@H](C)O2)[C@H](C)[C@@H](O[C@@H]2O[C@H](C)C[C@H](N(C)C)[C@H]2O)[C@](C)(O)C[C@@H](C)[C@@H]2N[C@@H](COCCOC)O[C@H]([C@H]2C)[C@]1(C)O [DIRITHROMYCIN],–,–,–,–,–,inactive,–,inactive,–,–,Toxic,–,inactive,–,inactive
OC1(c2ccc(Cl)c(C(F)(F)F)c2)CCN(CCCC(c2ccc(F)cc2)c2ccc(F)cc2)CC1 [PENFLURIDOL],Active,Dose-dependent effect,Dose-dependent effect,Dose-dependent effect,Dose-dependent effect,Dose-dependent effect,Dose-dependent effect,Dose-dependent effect,Dose-dependent effect,Dose-dependent effect,Dose-dependent effect,Dose-dependent effect,Dose-dependent effect,Dose-dependent effect,Dose-dependent effect
O=C(Nc1ccc([N+](=O)[O-])cc1Cl)c1cc(Cl)ccc1O [NICLOSAMIDE],Active,Active,Dose-dependent effect,Active,–,Dose-dependent effect,–,Dose-dependent effect,–,–,Dose-dependent effect,–,Dose-dependent effect,–,Dose-dependent effect
